Measured values as given in ChEMBL document CHEMBL2390866, “Novel pyrimidoazepine analogs as serotonin 5-HT(2A) and 5-HT(2C) receptor ligands for the treatment of obesity” (Eur J Med Chem, 2013).

Columns and labels:
Mus musculus [1] = test: Antiobesity activity in B6.V/J ob/ob mouse assessed as inhibition of food intake at 50 mg/kg, ip measured up to 6 hrs relative to vehicle-treated control; format: functional; settings: route intraperitoneal
In short: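 Male mice were acclimated 1 week at 23 ± 3 °C and 50 ± 20% humidity, then fasted 24 h. They were dosed once intraperitoneally with vehicle or compound: 50 mg/kg in C57BL/6, or 12.5, 25 or 50 mg/kg in B6.V-Lep^ob/J. Food intake was measured at 2, 6 and 12 h versus vehicle control.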

[2] = biological target: 5-hydroxytryptamine receptor 2B (Homo sapiens, UniProt P41595); test: Displacement of […] from human recombinant 5HT-2B receptor
[3] = biological target: T1, Alpha-2A adrenergic receptor (Homo sapiens, UniProt P08913); test: Binding affinity to adrenergic alpha2A receptor (unknown origin)
T1 sequence (P08913 whole entry): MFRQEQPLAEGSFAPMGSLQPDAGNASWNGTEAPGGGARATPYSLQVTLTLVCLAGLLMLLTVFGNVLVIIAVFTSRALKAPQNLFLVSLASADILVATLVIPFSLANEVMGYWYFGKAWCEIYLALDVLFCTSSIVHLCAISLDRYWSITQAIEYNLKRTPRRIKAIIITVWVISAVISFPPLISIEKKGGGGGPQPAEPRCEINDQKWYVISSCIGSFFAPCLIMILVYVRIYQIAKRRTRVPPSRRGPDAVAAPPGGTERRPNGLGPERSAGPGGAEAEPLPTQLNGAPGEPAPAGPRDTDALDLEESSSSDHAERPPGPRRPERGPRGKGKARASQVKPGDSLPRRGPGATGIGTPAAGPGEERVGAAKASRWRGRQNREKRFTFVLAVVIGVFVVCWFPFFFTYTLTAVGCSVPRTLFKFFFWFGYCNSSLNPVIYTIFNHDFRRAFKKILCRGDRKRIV

Mus musculus [4] = test: Antiobesity activity in B6.V/J ob/ob mouse assessed as change in kidney weight at 50 mg/kg, po bid measured after 14 days (reference value: 0.339 +/- 0.009 g); format: functional

Chain of 5-hydroxytryptamine receptor 2B (P41595 whole entry): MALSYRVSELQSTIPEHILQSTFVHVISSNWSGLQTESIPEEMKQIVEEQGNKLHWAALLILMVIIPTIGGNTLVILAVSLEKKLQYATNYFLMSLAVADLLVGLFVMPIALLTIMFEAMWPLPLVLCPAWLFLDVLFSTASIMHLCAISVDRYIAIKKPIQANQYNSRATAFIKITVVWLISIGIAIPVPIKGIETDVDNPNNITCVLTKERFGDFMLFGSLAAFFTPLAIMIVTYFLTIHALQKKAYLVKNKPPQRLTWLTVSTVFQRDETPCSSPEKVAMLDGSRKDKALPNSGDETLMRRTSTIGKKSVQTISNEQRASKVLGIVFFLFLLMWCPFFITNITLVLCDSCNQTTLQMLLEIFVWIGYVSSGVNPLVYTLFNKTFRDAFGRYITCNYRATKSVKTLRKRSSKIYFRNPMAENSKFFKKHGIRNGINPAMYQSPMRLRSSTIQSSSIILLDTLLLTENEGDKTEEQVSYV

Cl.Clc1cccc(Nc2nc(Cc3ccccc3)nc3c2CCNCC3)c1
inhibition in vivo at 50 mg/kg (Mus musculus [1]): 98.6%
IC50 [2]: 32 nM
IC50 [3]: > 10000 nM
Activity (Mus musculus [4]): 0.35 g
